From PubChem BioAssay
Shown are actives, neighbours in structure and some others; about 4.6% of the full set was active somewhere.
Wee1 degr inh: blocks degradation of human Wee1 kinase; hit rate 1.2% among 220,000; reporter increase, % at 5 µM; AID 1321; P30291; HeLa Luc-Wee1K328M stability, luciferase luminescence; 100% = proteasome inhibitor MG132 effect;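 active = activation above the mean of all tested compounds plus 3 SD, set per screening run, cut at about 8.8% in these data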;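 also: cells exposed to compound for 20 h before luminescence read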
Target sequence (P30291 whole entry K328M): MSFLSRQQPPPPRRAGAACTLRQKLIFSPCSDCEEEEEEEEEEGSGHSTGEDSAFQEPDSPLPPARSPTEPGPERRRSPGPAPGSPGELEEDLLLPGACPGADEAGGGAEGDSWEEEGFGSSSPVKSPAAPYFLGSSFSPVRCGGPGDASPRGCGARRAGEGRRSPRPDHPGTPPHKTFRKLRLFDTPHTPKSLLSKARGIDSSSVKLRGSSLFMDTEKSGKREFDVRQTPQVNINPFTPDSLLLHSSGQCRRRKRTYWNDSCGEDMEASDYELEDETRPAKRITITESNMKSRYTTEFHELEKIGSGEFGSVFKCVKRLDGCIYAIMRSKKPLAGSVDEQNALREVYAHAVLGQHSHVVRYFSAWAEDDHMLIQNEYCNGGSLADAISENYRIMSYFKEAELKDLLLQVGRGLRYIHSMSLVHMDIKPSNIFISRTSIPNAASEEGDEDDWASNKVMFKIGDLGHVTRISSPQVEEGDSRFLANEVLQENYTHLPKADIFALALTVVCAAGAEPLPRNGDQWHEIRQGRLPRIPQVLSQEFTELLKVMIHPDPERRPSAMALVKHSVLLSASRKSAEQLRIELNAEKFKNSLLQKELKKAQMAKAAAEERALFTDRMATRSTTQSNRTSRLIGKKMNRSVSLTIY
NF-kB neuron act: raises NF-kB expression in human neuronal cells. hit rate 1.6% among 190,000. fold change at 12.5 µM. NF-kB reporter expression; active compounds read high; in the data active = fold change above about 3.3
Mdm2 ligase inh: inhibitors of human Mdm2 E3 ubiquitin ligase; Q00987; cell-based MDM2 ubiquitination luciferase reporter, 2 h; 0 = plate control, 100 = twice control, blank-subtracted; signal enhancement, % at 5 µM; hit rate 0.11% among 210,000;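 active = signal enhancement of 30% or more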;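 also: luminescence tracks abundance of the self-degrading MDM2-luciferase fusion protein; higher signal means inhibition of MDM2 E3 ligase activity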
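Assay system: stable mammalian line carrying autodegrading MDM2–luciferase fusion reporter; amount: 2000 cells seeded into each well; buffer or medium: DMEM; benchmarks: plate control and blank wells; signal: luciferase luminescence; timing: 2 h compound exposure at 37 °C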
APP 5'UTR act: activates APP 5'UTR luciferase reporter | SH-SY5Y APP 5'UTR luciferase reporter, luminescence; zero percent = DMSO vehicle wells | activation, % at 2 µM | AID 1276 | hit rate 1% among 190,000;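 active = activation above a set limit, based on mean plus 3 SD of controls, cut at about 140% in these data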
p97 inhibitor: human p97 ATPase inhibition; recombinant p97 ATPase, Kinase-Glo ATP luminescence, 3 h; inhibition, % at 8 µM; hit rate 0.42% among 220,000; in the data active = inhibition above about 15%
STAT1 act: activators of IFN-gamma induced STAT1 signaling; NIH 3T3 STAT1-luciferase reporter, luminescence; 100% = IFN-gamma alone, no compound; activation (% of control), % at 5.5 µM; hit rate 2.6% among 200,000; AID 932;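 active = activation above the screen-wide mean activation plus 3 SD, cut at about 130% in these data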
Numbers stand for hits; . = inactive; / = no result shown.

SMILES	Wee1 degr inh	NF-kB neuron act	Mdm2 ligase inh	APP 5'UTR act	p97 inhibitor	STAT1 act
Oc1ccccc1-c1nc(/C=C/c2ccccc2)nn1-c1ccccc1	9.6	.	.	.	.	.
CC(=O)Nc1ccc(S(=O)(=O)Nc2ccc(S(=O)(=O)N3CCCC3)cc2)cc1	9.2	.	.	.	.	.
CC(C)=NOc1nc(N2CCOCC2)nc(N2CCOCC2)n1	.	/	.	/	.	/
CCOc1ccc(C(=O)NCCc2ccccc2)cc1	.	3.6	.	.	.	.
CN(C)S(=O)(=O)c1cccc(C(=O)NCCc2ccccc2)c1	.	.	.	156	.	134
CCN(CC)c1ccc(S(=O)(=O)N2CCOCC2)cc1NC(=O)CN1CCc2ccccc2C1	.	.	.	.	.	.
CC(C)C(=O)Nc1ccc(NC(=O)c2cccc(F)c2)cn1	.	.	.	.	.	.
Cn1c(=O)c2[nH]c(COc3ccc(C(C)(C)C)cc3)nc2n(C)c1=O	.	/	.	/	.	/
c1ccn2cc(CSc3nnc4ccccn34)nc2c1	.	.	.	.	.	147
CCOC(=O)c1cnc2c(-c3cccc(Br)c3)cnn2c1C	.	.	.	.	.	.
Cc1ccccc1OCCCn1c(=O)sc2ccccc21	.	.	/	.	.	131
CC(=O)OCC(=O)Nc1ccc(SC(F)F)cc1	.	.	.	.	.	.
Cc1ccc(-c2nc(NCc3ccco3)n(S(C)(=O)=O)n2)cc1	.	.	.	.	.	144
CC(C)(C)/C(O)=C/c1nc2ccccc2[nH]c1=O	.	.	.	.	.	.
CC1=C(C)C(C)=C(C#N)C(=C(C#N)C#N)N1	.	/	.	/	.	/
CCOCCCNCc1cc(Cl)cc(Cl)c1OCC	.	.	.	.	.	.
Cc1ccc2nc(-c3ccccc3)nc(SC(C)C(=O)NCc3cccs3)c2c1 (stereo not drawn)	.	5.03	.	.	.	.
CC(C)(C)N1CC(OC(N)=O)C1	.	/	/	/	.	/
COc1ccc(-c2noc(-c3ccccc3-c3ccccc3)n2)cc1	.	.	.	.	.	.
CC1(C)CC(=O)c2cnc(N3CCN(c4ccccc4)CC3)nc2C1	.	.	.	.	.	.
O=C(NN(c1ccccc1)c1ccccc1)c1ccc([N+](=O)[O-])o1	.	3.5	.	.	.	.
COc1cc(C2C(C(=O)/C=C/c3ccccc3)=C(O)C(=O)N2c2ccccn2)ccc1O (stereo not drawn)	.	.	.	.	.	.
Cc1ccc(NC(=O)c2snc3ccc(Cl)cc23)cc1C	.	.	/	.	.	130.5
c1ccc(CSCc2cn3ccsc3n2)cc1	.	8.88	.	.	.	131.6
COC(c1ccccc1)c1nnc(CCC(=O)N(C)C(C2CC2)C2CC2)o1 (stereo not drawn)	.	.	.	.	.	131
SMILES	Wee1 degr inh	NF-kB neuron act	Mdm2 ligase inh	APP 5'UTR act	p97 inhibitor	STAT1 act
Cn1ccnc1SCc1cn2ccccc2n1	.	.	.	242	.	144
Cc1cc(C(=O)Nc2ccc(N3CCCCC3)cc2)no1	9.1	/	.	/	.	/
COc1ccc(N/C=C\C(=O)c2ccc3c(c2)OCO3)cc1	.	8.4	.	.	.	.
Cc1ccc(NC(=O)c2ccc(F)cc2)nc1	.	.	.	.	.	132.0
CCCCC(=O)O[C@]1(C(=O)CO)CC[C@H]2[C@@H]3CCC4=CC(=O)CC[C@]4(C)[C@H]3[C@@H](O)C[C@@]21C	.	.	/	.	.	.
Cc1ccc(NC(=O)/C(C#N)=C(\N)C(Cl)(Cl)Cl)nc1	.	6.4	.	.	.	.
CCOC(=O)c1cc2cc3ccccc3cc2[nH]1	.	3.4	/	.	.	136
COc1ccc(NC(=O)Cc2ccccc2)cn1	.	.	.	.	.	.
O=C(O)C1CCCCC1C(=O)Nc1ccccc1Nc1ccccc1 (stereo not drawn)	.	.	.	.	.	.
Cc1ccc2nc(CSc3nc(C)ccc3C#N)[nH]c2c1	.	.	.	.	.	139
NC(=O)C1CCN(c2nc(-c3ccccc3)nc3ccccc23)CC1	.	.	.	.	.	.
O=C1CSC(=S)N1c1cccnc1	.	.	.	.	.	.
CCc1ccc(C(=O)O)cc1	.	/	.	/	.	/
O=C(Cc1ccccc1)N/N=C/C=C/c1ccccc1[N+](=O)[O-]	.	/	.	/	.	/
CN(C)c1ccc(/C=N/NC(=O)c2nonc2N)cc1[N+](=O)[O-]	.	.	.	.	.	133.3
CCCCNC(=O)COc1ccccc1C(=O)c1cc(C#N)c(=O)n(CCOC)c1	.	.	.	.	.	.
Cc1ccc(O)c(C2=Nc3ccccc3C2(C)C)c1	.	.	.	.	.	147
CC(/C=N/NC(=O)Cn1nccc1C)=C\c1ccc(C(C)C)cc1	.	.	.	.	.	129.3
O=C1c2ccccc2CN1CCSC(=S)N1CCOCC1	.	.	.	.	.	130.5
COC(=O)c1ccc(CSc2ncnc3c2nnn3-c2ccc(OC)cc2)o1	12	.	.	.	.	.
O=C(N/N=C/C=C\c1ccccc1[N+](=O)[O-])c1cccs1	.	5.2	.	.	.	.
c1ccc(CCNc2nc(-c3ccccn3)cs2)cc1	.	4.1	.	.	.	142.4
O=C1CC(c2ccccc2)CC(O)=C1C=Nc1ccc(O)cc1 (stereo not drawn)	.	.	.	.	.	132
COc1ccc(C(=O)Nc2nc3ccc(S(C)(=O)=O)cc3s2)cc1OC	.	.	.	.	.	.
Cc1c(NS(=O)(=O)c2ccc(Cl)c(C(=O)OC(C)C(=O)NCc3ccco3)c2)c(=O)n(-c2ccccc2)n1C (stereo not drawn)	.	.	.	.	.	.
SMILES	Wee1 degr inh	NF-kB neuron act	Mdm2 ligase inh	APP 5'UTR act	p97 inhibitor	STAT1 act
O=C(O)CSc1cccc[n+]1[O-]	.	.	.	.	.	.
CCOc1c(Cl)cc(/C=N/NC(N)=S)cc1OC	.	.	.	.	.	.
O=C(CN1CCc2ccccc21)NC(=O)NC1CCCCC1	.	/	/	/	.	/
CC(=O)OCC(=O)N1N=C(c2ccc3ccccc3c2)CC1c1ccccc1 (stereo not drawn)	.	.	.	.	.	139
CC(=NC1CCCC1)c1c(C)[nH]n(-c2nc3ccccc3s2)c1=O	.	.	.	.	.	142
O=C(NCCc1ccccc1)C(=Cc1ccc(C(=O)O)cc1)C(=O)NCCc1ccccc1	.	.	.	.	.	.
COc1ccc(Nc2ccc3c(c2)=NC2(CCCCC2)[N+]=3[O-])cc1	.	.	.	.	.	.
c1ccc(Cn2ccc(-c3cnc(-c4ccccc4)s3)n2)cc1	.	6.8	.	.	.	142
CC(C)(C)c1ccc(C(=O)NCC(=O)OCC(=O)c2ccc3c(c2)-c2ccccc2C3)cc1	.	.	.	.	.	.
O=[N+]([O-])c1cc(Br)cc(C=Nc2ccc3c(c2)OCO3)c1O	9.7	/	.	/	.	/
